Experimental data published in ChEMBL document CHEMBL1153617, “Synthesis of new acridines and hydrazones derived from cyclic beta-diketone for cytotoxic and antiviral evaluation” (2009).

Assays:
Set-up in all cases: scale not given: the % may be the effect or the level left
[1] = system: Hepatovirus A; assay: Antiviral activity against HAV MBB in human HepG2 cells assessed as reduction in viral titer at 10 ug/ml by plaque reduction assay; format: functional, Human hepatitis A virus Hu/Northern Africa/MBB/1978
Outline: (§1)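 HAV pre-mixed with compound (10 or 20 µg/10⁵ cells; virus at 10⁴ PFU/ml final), held overnight at 4 °C. Mixture inoculated onto HepG2 monolayers grown 2 days at 37 °C, then 1 h contact. Overlay of MEM with 1% agarose, incubated at 37 °C until plaques formed. Formalin-fixed, crystal violet-stained. Plaques counted; % reduction calculated against untreated virus control.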

[2] = system: Hepatovirus A; assay: Antiviral activity against HAV MBB in human HepG2 cells assessed as reduction in viral titer at 20 ug/ml by plaque reduction assay; format: functional, Human hepatitis A virus Hu/Northern Africa/MBB/1978; outline: as §1
[3] = system: HepG2; assay: Cytotoxicity against human HepG2 cells assessed as reduction in cell growth at 10 umol/ml after 24 hrs by MTT assay relative to control; format: functional
Outline: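 HepG2 grown in RPMI-1640 with 10% FCS. Cells taken at ~80% confluence, seeded 3×10³/well, incubated overnight at 37 °C, 5% CO₂. Compound exposure 24 h. Then PBS wash and MTT (0.5 mg/ml) for 4 h. Crystals dissolved in DMSO, OD read at 570 nm (reference 690 nm). Reported as % reduction in cell growth versus untreated control.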

| SMILES | Activity [1] | Activity [2] | Activity [3] |
| --- | --- | --- | --- |
| CC1(C)CC(=O)C=C(NCc2nnc(Nc3ccccc3)s2)C1 | 45.2% | 49% | – |
| CC1(C)CC(=O)C=C(NCC(=O)N/N=C\c2ccc(O)cc2)C1 | 9.4% | 15% | 40.32% |
| CC1(C)CC(=O)C=C(NCC(=O)N/N=C\c2ccc(Br)cc2)C1 | 43.3% | 27.3% | 40.06% |
| COc1ccc(/C=N\NC(=O)CNC2=CC(=O)CC(C)(C)C2)cc1 | 24.5% | 36.2% | 16.99% |
| CC1(C)CC(=O)C=C(NCC(=O)NNC(=S)Nc2ccccc2)C1 | 18.8% | 39.6% | 54.84% |
| CCOC(=O)CN1C2=C(C(=O)CC(C)(C)C2)C(c2ccc(O)cc2)C2=C1CC(C)(C)CC2=O | 30.1% | 48.1% | 54.7% |
| CCOC(=O)CN1C2=C(C(=O)CC(C)(C)C2)C(c2ccc(OC)cc2)C2=C1CC(C)(C)CC2=O | 24.5% | 45.2% | 37.99% |
| CC1(C)CC(=O)C=C(NCC(=O)NN)C1 | 33.9% | 34.9% | 57.4% |
| CCOC(=O)CNC1=CC(=O)CC(C)(C)C1 | 5.6% | 15% | 50% |
| CC1(C)CC(=O)C=C(NCC(=O)N/N=C\c2ccc(Cl)cc2)C1 | 57.5% | 60.3% | – |
| CC1(C)CC(=O)C=C(NCC(=O)NNC(=O)NCCCl)C1 | 42.4% | 40.5% | 58.29% |
| CCOC(=O)CN1C2=C(C(=O)CC(C)(C)C2)C(c2ccc(Cl)cc2)C2=C1CC(C)(C)CC2=O | 30.1% | 47.1% | 54.14% |
| CCOC(=O)CN1C2=C(C(=O)CC(C)(C)C2)C(c2ccccc2)C2=C1CC(C)(C)CC2=O | 37.7% | 60.3% | 3.32% |
| CCOC(=O)CN1C2=C(C(=O)CC(C)(C)C2)C(c2ccc(Br)cc2)C2=C1CC(C)(C)CC2=O | 47.1% | 52.8% | 49.17% |
| CC1(C)CC(=O)C=C(NCc2nnc(S)n2-c2ccccc2)C1 | 28.3% | 30.1% | 35.64% |
| CC1(C)CC(=O)C=C(NCC(=O)N/N=C\c2ccc([N+](=O)[O-])cc2)C1 | 39.6% | 43.3% | – |
| CC1(C)CC(=O)C=C(NCC(=O)N/N=C\c2ccccc2)C1 | 56.6% | 58.4% | – |
| NC12CC3CC(CC(C3)C1)C2 [AMANTADINE] | 30.1% | 45.2% | – |
